Legend:
Format in all cases: functional
Bacillus subtilis [1] = experiment: Antimicrobial activity against 20 mins UV photosensitized Bacillus subtilis measured after overnight reincubation under dark condition by agar plate disc diffusion method
Procedure, shortened: (§1)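 B. subtilis 18 h broth culture (0.02 ml) mixed into 10 ml liquefied nutrient agar (beef extract, peptone, K2HPO4, agar). Each dish carries a DMF disc and a xanthotoxin disc (10 mg/ml DMF). Test plates kept dark at 37 °C for 3 h for diffusion, then uncovered and exposed to 365 nm UV for 20 min. A duplicate plate left unirradiated in the incubator overnight. Inhibition zones measured.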

Escherichia coli = experiment: Antibacterial activity against Escherichia coli at 50 mg/mL after 48 hrs by agar plate disc diffusion method; conditions: read-out: IZ
Procedure, shortened: (§2)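 Discs placed on nutrient agar plates (15 ml agar seeded with 0.2 mL of 18 h liquid culture of each organism); plates incubated 37 °C for 48 h, inhibition zone diameter read in mm around each disc. DMF-impregnated discs as solvent control; tetracycline (antibacterial) and amphotericin B (antifungal) references run concurrently.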

Bacillus subtilis [2] = experiment: Antimicrobial activity against Bacillus subtilis pretreated 3 hrs before UV photosensitization measured after overnight reincubation under dark condition by agar plate disc diffusion method; procedure, shortened: as §1
Staphylococcus aureus = experiment: Antibacterial activity against Staphylococcus aureus at 50 mg/mL after 48 hrs by agar plate disc diffusion method; conditions: read-out: IZ; procedure, shortened: as §2
Candida albicans = experiment: Antifungal activity against Candida albicans at 50 mg/mL after 48 hrs by agar plate disc diffusion method; conditions: read-out: IZ; procedure, shortened: as §2

| Structure (SMILES) | inhibition zone (IZ) (Bacillus subtilis [1]) [millimeter] | zone of inhibition at 50000 µg/mL (Escherichia coli) [mm] | inhibition zone (IZ) (Bacillus subtilis [2]) [millimeter] | zone of inhibition at 50000 µg/mL (Staphylococcus aureus) [mm] | zone of inhibition at 50000 µg/mL (Candida albicans) [mm] |
| --- | --- | --- | --- | --- | --- |
| Cc1c(-c2nnc(S)n2Cc2ccccc2)c(=O)oc2ccc3c(-c4ccccc4)cc(=O)oc3c12 | 12 | – | – | – | – |
| COc1c2occc2c(OC)c2c(C)c(C(=O)NN)c(=O)oc12 | 14 | 18 | 12 | – | – |
| COc1c2occc2c(OC)c2c(C)c(C(=O)NNC(=S)NCc3ccccc3)c(=O)oc12 | 12 | – | 10 | – | – |
| Cc1c(C(=O)NNC(=S)NCc2ccccc2)c(=O)oc2ccc3c(-c4ccccc4)cc(=O)oc3c12 | 22 | 20 | 18 | 30 | – |
| COc1c2occc2c(OC)c2c(C)c(-c3nnc(S)n3Cc3ccccc3)c(=O)oc12 | 11 | – | – | – | – |
| CN(C)[C@@H]1C(O)=C(C(N)=O)C(=O)[C@@]2(O)C(O)=C3C(=O)c4c(O)cccc4[C@@](C)(O)[C@H]3C[C@@H]12 [TETRACYCLINE] | – | 34 | 30 | 36 | – |
| C[C@@H]1[C@H](O)[C@@H](C)/C=C/C=C/C=C/C=C/C=C/C=C/C=C/[C@H](O[C@@H]2O[C@H](C)[C@@H](O)[C@H](N)[C@@H]2O)C[C@@H]2O[C@](O)(C[C@@H](O)C[C@@H](O)[C@H](O)CC[C@@H](O)C[C@@H](O)CC(=O)O[C@H]1C)C[C@H](O)[C@H]2C(=O)O [AMPHOTERICIN B] | – | – | – | – | 30 |
| COc1c2occc2cc2ccc(=O)oc12 [METHOXSALEN] | 12 | – | – | – | – |

From ChEMBL document CHEMBL1154697, “Design, synthesis and docking studies of new furobenzopyranones and pyranobenzopyranones as photoreagent towards DNA and as antimicrobial agents” (2010)
